{"data": "Published values gathered from unrelated publications", "effect on": "thermal stability", "method": "DSF", "SIRT2": "NAD-dependent protein deacetylase sirtuin-2 (SIRT2, Homo sapiens, UniProt Q8IXJ6)", "lecA": "PA-I galactophilic lectin (lecA, Pseudomonas aeruginosa, UniProt Q05097)", "DCLK1": "Serine/threonine-protein kinase DCLK1 (DCLK1, Homo sapiens, UniProt O15075)", "GAK": "Cyclin-G-associated kinase (GAK, Homo sapiens, UniProt O14976)", "note": "Compare with care: the assays were run in different laboratories."}
{"SMILES": "Cc1ccc(Cn2cc(COc3cccc(Cc4cnc(NC(=O)CSc5nc(C)cc(C)n5)s4)c3)nn2)cc1", "target": "SIRT2", "setting": "25 µM", "ΔTm [°C]": 5.35}
{"SMILES": "O=C(c1ccccc1)c1ccc(O)c(O)c1", "target": "lecA", "setting": "4 mM", "ΔTm [°C]": 0.4}
{"SMILES": "Cn1c2c(c3ccc(Cl)c(Cl)c31)C(C#N)C(C)(C)NC2=O (centres unmarked)", "target": "DCLK1", "setting": "10 µM", "ΔTm [°C]": 0.4}
{"SMILES": "FC(F)(F)c1ccc2nccc(Nc3cccc(I)c3)c2c1", "target": "GAK", "setting": "10 µM", "ΔTm [°C]": 2.6}
{"SMILES": "Cn1c2c(c3ccc(Cl)c(Cl)c31)C(C#N)C1(CCCC1)NC2=O (centres unmarked)", "target": "DCLK1", "setting": "10 µM", "ΔTm [°C]": 0}
{"SMILES": "Cc1ccc(O)c(O)c1", "target": "lecA", "setting": "4 mM", "ΔTm [°C]": -11}
{"SMILES": "COc1ccc2nccc(Nc3cc(OC)c(OC)c(OC)c3)c2c1", "target": "GAK", "setting": "10 µM", "ΔTm [°C]": 6}
{"SMILES": "COCCn1cc(COc2cccc(Cc3cnc(NC(=O)CSc4nc(-c5ccccc5)cc(-c5ccccc5)n4)s3)c2)nn1", "target": "SIRT2", "setting": "25 µM", "ΔTm [°C]": 1.4}
